According to publication PMC4289021 (Nature, 2014):
Where a chain is given by its changes, count along the chain named. In names and notes the source's numbering stands.

Columns and labels:
RNF146 WWE domain = conditions: cited from earlier work
K61D RNF146(RING-WWE) = biological target: T1, K61D RNF146(RING-WWE) (Mus musculus, UniProt Q9CZW6, K63D); assay: ITC, iso-ADPr binding to K61D RNF146; conditions: 25 °C, K61D mutant
T1 sequence (Q9CZW6 32-185 K63D): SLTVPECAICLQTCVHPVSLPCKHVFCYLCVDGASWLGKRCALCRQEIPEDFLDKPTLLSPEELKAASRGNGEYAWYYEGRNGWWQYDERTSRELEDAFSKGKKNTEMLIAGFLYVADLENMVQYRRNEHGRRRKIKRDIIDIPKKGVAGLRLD
In short: (§1)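 Calorimetry at 25 °C on untagged mouse RNF146(RING-WWE), wild type or site-directed mutants. Protein and iso-ADPr were exchanged by Superdex 75 SEC into 20 mM HEPES pH 7.5, 150 mM NaCl, 1 mM DTT. Cell held ~15–20 μM protein. Ligand ~500 μM in the same buffer. Both were degassed. Injections of 5 μL every 5 min, 25–40 total. Kd came from a one-site model fit.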

RNF146(RING-WWE) K61D = assay: E2~Ub/lysine reactivity assay, K61D mutant; assay type: biochemical, mouse; conditions: 8 μM E3, 25 μM iso-ADPr
In short: (§2)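 Mouse RNF146(RING-WWE) (residues 30–183), made from a GST-tagged construct with TEV cleavage, or His6-T7-tagged full-length RNF146. UbcH5~Ub was charged by wheat E1 (1.5 μM) with 100 μM E2, 200 μM K0 Ub, 2.5 mM MgCl2 and 2 mM ATP in PBS at 37 °C for 30 min, then SEC-purified. Final: 25 μM E2, 4 or 8 μM E3, ± iso-ADPr. Started with 40 mM L-lysine at 35 °C; sampled 1–15 min; non-reducing SDS-PAGE, Coomassie/Oriole stain.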

K61A RNF146(RING-WWE) = biological target: T2, K61A RNF146(RING-WWE) (Mus musculus, UniProt Q9CZW6, K63A); assay: ITC, iso-ADPr binding to K61A RNF146; conditions: 25 °C, K61A mutant
T2 sequence (Q9CZW6 32-185 K63A): T1 sequence (Q9CZW6 32-185 K63D) with D32A
In short: as §1

[1] = tested on: full-length RNF146 or RNF146(RING-WWE); assay: E2~Ub/lysine reactivity assay with UbcH5; assay type: biochemical, human; conditions: for activation of Ub transfer from UbcH5~Ub to lysine: ligand added to full-length RNF146 or RING-WWE fragment, not RING-only construct
In short: as §2

RNF146 WWE domain alone = conditions: previously published; cited from earlier work
[2] = biological target: T3, RNF146(RING-WWE) (residues 30–183) (Mus musculus, UniProt Q9CZW6); assay: ITC, iso-ADPr binding to WT RNF146
T3 sequence (Q9CZW6 32-185): T1 sequence (Q9CZW6 32-185 K63D) with D32K

TNKS(5ARC) [3] = biological target: T4, TNKS(5ARC) (human, UniProt O95271 173-961); assay: pull-down
T4 sequence (looked up): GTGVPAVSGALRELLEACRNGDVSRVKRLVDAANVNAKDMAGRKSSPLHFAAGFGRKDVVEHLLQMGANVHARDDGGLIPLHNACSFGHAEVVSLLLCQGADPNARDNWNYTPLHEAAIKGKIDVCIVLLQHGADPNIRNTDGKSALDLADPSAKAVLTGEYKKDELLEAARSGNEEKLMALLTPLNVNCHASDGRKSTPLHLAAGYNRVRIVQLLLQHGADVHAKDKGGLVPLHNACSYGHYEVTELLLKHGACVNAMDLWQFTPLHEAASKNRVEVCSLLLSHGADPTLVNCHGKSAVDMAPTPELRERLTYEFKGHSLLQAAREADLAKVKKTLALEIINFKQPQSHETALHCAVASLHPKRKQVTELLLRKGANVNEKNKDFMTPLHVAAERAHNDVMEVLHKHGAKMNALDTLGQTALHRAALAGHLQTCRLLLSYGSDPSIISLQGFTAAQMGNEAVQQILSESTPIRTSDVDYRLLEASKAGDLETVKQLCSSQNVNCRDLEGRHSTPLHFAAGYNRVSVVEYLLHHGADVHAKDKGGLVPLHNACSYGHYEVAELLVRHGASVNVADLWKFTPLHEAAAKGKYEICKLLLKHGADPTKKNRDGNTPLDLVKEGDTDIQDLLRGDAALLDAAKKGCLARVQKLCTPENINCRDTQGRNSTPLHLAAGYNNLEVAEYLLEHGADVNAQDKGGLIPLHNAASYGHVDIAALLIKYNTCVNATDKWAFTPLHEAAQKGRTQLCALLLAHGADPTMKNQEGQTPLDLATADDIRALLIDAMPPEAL

[4] = biological target: T5, Full-length mouse tankyrase-1 (mouse, UniProt Q6PFX9 1-1320); assay: pull-down
T5 sequence (looked up): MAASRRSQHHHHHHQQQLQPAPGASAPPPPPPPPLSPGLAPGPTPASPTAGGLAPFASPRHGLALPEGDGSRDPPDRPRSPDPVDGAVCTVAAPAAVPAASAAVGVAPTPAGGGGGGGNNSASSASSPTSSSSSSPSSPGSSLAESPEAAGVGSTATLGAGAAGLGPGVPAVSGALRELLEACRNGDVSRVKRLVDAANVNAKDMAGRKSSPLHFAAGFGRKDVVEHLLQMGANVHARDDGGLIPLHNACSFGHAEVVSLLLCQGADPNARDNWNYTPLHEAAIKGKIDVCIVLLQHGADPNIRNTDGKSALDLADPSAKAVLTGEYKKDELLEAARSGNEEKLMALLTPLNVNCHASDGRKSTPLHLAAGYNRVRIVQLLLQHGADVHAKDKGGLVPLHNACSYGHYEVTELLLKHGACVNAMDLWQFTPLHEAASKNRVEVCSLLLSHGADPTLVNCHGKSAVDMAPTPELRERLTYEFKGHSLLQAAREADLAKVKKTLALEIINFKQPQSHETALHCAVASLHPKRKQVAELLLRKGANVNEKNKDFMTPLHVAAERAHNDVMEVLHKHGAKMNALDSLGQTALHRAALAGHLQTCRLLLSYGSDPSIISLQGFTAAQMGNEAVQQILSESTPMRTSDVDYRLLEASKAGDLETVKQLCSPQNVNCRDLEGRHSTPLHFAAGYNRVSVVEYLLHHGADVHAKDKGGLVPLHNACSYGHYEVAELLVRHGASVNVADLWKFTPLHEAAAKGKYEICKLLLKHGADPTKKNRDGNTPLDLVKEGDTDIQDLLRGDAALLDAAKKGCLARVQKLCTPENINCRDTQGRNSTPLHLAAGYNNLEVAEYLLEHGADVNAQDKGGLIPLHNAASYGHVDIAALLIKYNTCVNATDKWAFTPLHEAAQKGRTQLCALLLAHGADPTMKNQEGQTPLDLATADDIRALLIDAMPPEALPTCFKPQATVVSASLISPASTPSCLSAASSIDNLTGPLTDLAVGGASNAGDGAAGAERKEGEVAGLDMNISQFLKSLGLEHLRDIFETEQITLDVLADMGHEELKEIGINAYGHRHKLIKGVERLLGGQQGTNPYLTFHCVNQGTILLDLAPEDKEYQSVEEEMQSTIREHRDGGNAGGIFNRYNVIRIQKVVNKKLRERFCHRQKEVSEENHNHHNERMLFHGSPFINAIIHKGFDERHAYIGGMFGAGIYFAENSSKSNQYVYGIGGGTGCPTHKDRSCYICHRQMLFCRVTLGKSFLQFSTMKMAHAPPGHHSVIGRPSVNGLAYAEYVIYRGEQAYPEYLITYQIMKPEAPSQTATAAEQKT

TNKS(5ARC) [5] = biological target: T4, TNKS(5ARC); assay: SEC-MALS

Which “binding to WWE domain” value (RNF146 WWE domain) does the source give for Nc1ncnc2c1ncn2[C@@H]1O[C@H](COP(=O)(O)OP(=O)(O)OC[C@H]2OC(O)[C@H](O)[C@@H]2O)[C@@H](O)[C@H]1O (stereo partly shown) [ADPr, ADP-ribose] here?
The value was “does not bind”.

Which Kd (K61D RNF146(RING-WWE)) does the source give for Nc1ncnc2c1ncn2[C@@H]1O[C@H](COP(=O)(O)O)[C@@H](O)[C@H]1O[C@@H]1O[C@H](COP(=O)(O)O)[C@@H](O)[C@H]1O [iso-ADPr] here?
Its Kd is 457 nM.

And the “activation of E2~Ub/lysine reactivity” value (RNF146(RING-WWE) K61D)?
Its value is “not activated”.

And the Kd (K61A RNF146(RING-WWE))?
The Kd was 214 nM.

And the “iso-ADPr concentration up to which the rate of E2~Ub/lysine reactivity increases” value ([1]; 3 min after lysine addition, 1.2 equiv.)?
The value was 5 µM.

What about the “activation of Ub transfer from UbcH5~Ub to lysine” value [1] of the same molecule?
The value was “robust activation”.

What about the Kd (RNF146 WWE domain alone) of the same molecule?
Its Kd is 372 nM.

What about the Kd ([2]; ITC, 25 °C, one-site model) of the same molecule?
Its Kd is 39 nM.

What about the “binding to RNF146(RING-WWE) relative to the WWE domain alone” value ([2]; ratio of Kd 39 nM vs 372 nM) of the same molecule?
Its value is “ten times tighter”.

For poly(ADP-ribose) [PAR], which “activation of Ub transfer from UbcH5~Ub to lysine” value [1] is on record?
The value was “robust activation”.

B1: GST-RNF146 G337V/G338V (natural protein, human, UniProt Q9NTX7-2 1-358, looked up)
chain: MAGCGEIDHSINMLPTNRKANESCSNTAPSLTVPECAICLQTCVHPVSLPCKHVFCYLCVKGASWLGKRCALCRQEIPEDFLDKPTLLSPEELKAASRGNGEYAWYYEGRNGWWQYDERTSRELEDAFSKGKKNTEMLIAGFLYVADLENMVQYRRNEHGRRRKIKRDIIDIPKKGVAGLRLDCDANTVNLARESSADGADSVSAQSGASVQPLVSSVRPLTSVDGQLTSPATPSPDASTSLEDSFAHLQLSGDNTAERSHRGEGEEDHESPSSGRVPAPDTSIEETESDASSDSEDVSAVVAQHSLTQQRLLVSNANQTVPDRSDRSGTDRSVAGVVTVSVSVRSRRPDGQCTVTEV
Does B1 bind (TNKS(5ARC) [3])?
Result: binds

B2: GST-RNF146-R163A (natural protein, human, UniProt Q9NTX7-2 1-358, looked up)
chain: B1 chain with R163A, V337G, V338G
Does B2 bind [4]?
Result: binds

B3: GST-RNF146 (full-length, wt) (natural protein, human, UniProt Q9NTX7-2 1-358, looked up)
chain: B1 chain with V337G, V338G
Does B3 bind (TNKS(5ARC) [3])?
Result: binds

B4: His6-T7-RNF146 (full-length) (natural protein, human, UniProt Q9NTX7-2 1-358, looked up)
chain: B1 chain with V337G, V338G
Does B4 bind (TNKS(5ARC) [5])?
Result: binds

B5: GST-RNF146(1–205) (domain or fragment, human, UniProt Q9NTX7-2 1-205, looked up)
chain: MAGCGEIDHSINMLPTNRKANESCSNTAPSLTVPECAICLQTCVHPVSLPCKHVFCYLCVKGASWLGKRCALCRQEIPEDFLDKPTLLSPEELKAASRGNGEYAWYYEGRNGWWQYDERTSRELEDAFSKGKKNTEMLIAGFLYVADLENMVQYRRNEHGRRRKIKRDIIDIPKKGVAGLRLDCDANTVNLARESSADGADSVSA
Does B5 bind (TNKS(5ARC) [3])?
Result: binds

B6: GST-RNF146 G199V (natural protein, human, UniProt Q9NTX7-2 1-358, looked up)
chain: B1 chain with G199V, V337G, V338G
Does B6 bind (TNKS(5ARC) [3])?
Result: binds
